Source: publication PMC12207910 (European journal of pharmaceutical sciences : official …, 2024)
≈ marks a conversion by molar mass, not a printed value. Entries after “also recorded” stand apart in the source; their conditions may differ. Read-outs that look alike come from different tables or passages of the source. Non-standard residues stand in square brackets, D forms with d. Residues, ends and D or L forms follow the SMILES beside them. Dip = N[C@H](C(=O)O)C(c1ccccc1)c1ccccc1

Experiments:
[1] = system: C. albicans (ATCC 60193); assay: microbe, parasite or virus in culture; details: Candida albicans, ATCC60193, read-out: MIC C. albicans (ATCC 60193)
[2] = system: C. albicans (ATCC 10132); assay: microbe, parasite or virus in culture; details: Candida albicans, ATCC10132, read-out: MIC C. albicans (ATCC 10132)
[3] = system: C. krusii (ATCC 6258); assay: organism not typed; details: read-out: MIC C. krusii (ATCC 6258)
[4] = system: C. albicans (ATCC 60193); assay: microbe, parasite or virus in culture; type: cell-based; details: for MIC: Candida albicans
[5] = system: C. albicans (ATCC 60193); assay: Kill kinetics assay; type: cell-based; details: for eradication of fungal cells: after 12 h
[6] = system: Enterococcus faecium (ATCC 27270); assay: microbe, parasite or virus in culture; details: ATCC27270, read-out: MIC Enterococcus faecium (ATCC 27270)
[7] = system: Staphylococcus pneumoniae (ATCC 49619); assay: microbe, parasite or virus in culture; details: ATCC49619, read-out: MIC Staphylococcus pneumoniae (ATCC 49619)
[8] = system: A. fumigatus (Af-293); assay: microbe, parasite or virus in culture; type: cell-based, Aspergillus fumigatus
[9] = in vitro; details: human
[10] = system: human skin fibroblast cell (HeKa); details: 24 h, 100 μg/mL
[11] = system: Gram-negative bacteria; details: drug-resistant Gram-negative bacteria, range over strains
[12] = system: Enterococcus faecalis (ATCC 29212)
[13] = in vitro; details: human, cell viability
[14] = Calcein dye leakage assay; details: mammalian mimic liposomes; after 100 min; concentration not given
In short: (§1)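 Calcein-loaded LUVs were used: negatively charged ones mimic bacterial membranes and zwitterionic ones mimic mammalian membranes. They were diluted in PBS to a final lipid concentration of 40 μM and mixed 1:1 with test compound at 5, 10, 20, 30 or 50 μg/mL. Fluorescence (ex 490/em 520 nm) was read every 10 min for 100 min. Leakage was expressed relative to background and Triton X-100 lysis (100%); triplicate.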

[15] = system: Clostridium difficile (ATCC 700057)
[16] = system: human red blood cells (hRBC); assay: Hemolytic activity; type: cell-based; details: concentration at which 50% hemolysis was observed
[17] = system: A. fumigatus (Af-293); assay: Kill kinetics assay; type: cell-based, Aspergillus fumigatus; details: after 12 h
[18] = system: MRSA (ATCC BAA-1556); type: cell-based, Methicillin-resistant staphylococcus aureus
[19] = system: C. albicans (ATCC 60193) biofilm; assay: Antibiofilm activity, XTT assay; type: cell-based
In short: (§2)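 Fungal biofilms came from suspensions at 2×10^7 CFU/mL in RPMI medium grown 24 h at 35 °C, then washed twice with PBS. […] After washing, XTT with phenazine methosulfate was added for 1 h in the dark at 37 °C, and absorbance was read at 492 nm. Percentage decrease versus untreated wells; triplicate, replicated twice.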

[20] = system: MRSA (ATCC BAA-1556) biofilm; assay: Antibiofilm activity, XTT assay; type: cell-based, Methicillin-resistant staphylococcus aureus
In short: (§3)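 Bacterial suspensions at 5×10^5 CFU/mL in MH broth were grown 24 h at 37 °C to form biofilms, then washed twice with PBS. […] Biofilms were rewashed, then given XTT plus phenazine methosulfate for 1 h in the dark at 37 °C, and A492 was read. Percentage decrease versus untreated wells; triplicate, run twice.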

[21] = system: Staphylococcus pneumoniae (ATCC 700677), multi-drug resistant; details: Multi-drug resistant (Penicillin, Tetracycline, and Erythromycin)
[22] = in vitro; details: human, cell viability; remark: listed apart in the source
[23] = system: MRSA (ATCC BAA-1556); assay: Kill kinetics assay; type: cell-based, Methicillin-resistant staphylococcus aureus
[24] = system: E. coli (ATCC 25922) and E. coli (ATCC BAA-2452); assay: Resistance development study, repeated exposure; type: cell-based; details: E. coli strains; 18 exposures
[25] = system: fungi; details: range over strains
[26] = in vitro; details: human, cell viability; remark: listed apart in the source
[27] = system: E. coli (ATCC BAA-2452) biofilm; assay: Antibiofilm activity, XTT assay; type: cell-based, Escherichia coli
In short: as §3

[28] = system: Pseudomonas aeruginosa (ATCC BAA-1744), imipenem resistant; details: Imipenem resistant strain
[29] = system: Clostridium difficile (NAP1/027); details: Reduced susceptibility to multiple antibiotics
[30] = in vitro; details: human; remark: listed apart in the source
[31] = Calcein dye leakage assay; details: bacterial mimic liposomes; for calcein dye leakage: 5 μg/mL
In short: as §1

[32] = system: Enterococcus faecalis (ATCC 51575), vancomycin resistant
[33] = system: Acinetobacter baumannii (ATCC BAA1605), ciprofloxacin resistant; details: Ciprofloxacin resistant strain
[34] = system: A. fumigatus (Af-293) biofilm; assay: Antibiofilm activity, XTT assay; type: cell-based, Aspergillus fumigatus
In short: as §2

[35] = system: E. coli (ATCC BAA-2452); assay: Kill kinetics assay; type: cell-based, Escherichia coli
[36] = system: E. coli (ATCC BAA-2452); type: cell-based, Escherichia coli
[37] = system: Escherichia coli (ATCC BAA-2452), NDM-1

For OC(Cn1cncn1)(Cn1cncn1)c1ccc(F)cc1F [Fluconazole], the MIC [1] was 1.5 µg/mL (≈ 4.9 µM), the MIC [2] was 0.7 µg/mL (≈ 2.29 µM) and the MIC [3] was 0.7 µg/mL (≈ 2.29 µM). The MIC ([4]; ATCC60193, read-out: MIC CaCl2) was 1.5 µg/mL (≈ 4.9 µM), the MIC ([4]; ATCC60193, read-out: MIC Control) was 1.5 µg/mL (≈ 4.9 µM) and the MIC ([4]; ATCC60193, read-out: MIC FBS (25%)) was 1.5 µg/mL (≈ 4.9 µM). The MIC ([4]; ATCC60193, read-out: MIC KCl) was 1.5 µg/mL (≈ 4.9 µM), the MIC ([4]; ATCC60193, read-out: MIC MgCl2) was 1.5 µg/mL (≈ 4.9 µM) and the MIC ([4]; ATCC60193, read-out: MIC NH4Cl) was 1.5 µg/mL (≈ 4.9 µM). For the same molecule, the MIC ([4]; ATCC60193, read-out: MIC NaCl) was 1.5 µg/mL (≈ 4.9 µM) and the “fungicidal effect in kill kinetics” value ([5]; MIC and 4×MIC, compared to 3b and 4b) was “mild fungicidal effect”.
CN[C@H](CC(C)C)C(=O)N[C@H]1C(=O)N[C@@H](CC(N)=O)C(=O)N[C@H]2C(=O)N[C@H]3C(=O)N[C@H](C(=O)N[C@H](C(=O)O)c4cc(O)cc(O)c4-c4cc3ccc4O)[C@H](O)c3ccc(c(Cl)c3)Oc3cc2cc(c3O[C@@H]2O[C@H](CO)[C@@H](O)[C@H](O)[C@H]2O[C@H]2C[C@](C)(N)[C@H](O)[C@H](C)O2)Oc2ccc(cc2Cl)[C@H]1O [Vancomycin] gave an MIC [6] of 1.5 µg/mL (≈ 1.04 µM) and an MIC [7] of 3.1 µg/mL (≈ 2.14 µM).
With N=C(N)NCCC[C@@H]1NC(=O)[C@H](CCCNC(=N)N)NC(=O)[C@H](CCCNC(=N)N)NC(=O)[C@H](C(c2ccccc2)c2ccccc2)NC(=O)[C@H](Cc2c[nH]c3ccccc23)NC(=O)[C@H](C(c2ccccc2)c2ccccc2)NC(=O)[C@H](CCCNC(=N)N)NC1=O [3b, c[Arg-Arg-Arg-Arg-Dip-Trp-Dip]] (cyclo(RRRR[Dip]W[Dip])) the “MIC MgCl2” value ([8]; A. fumigatus (Af-293), MgCl2 1 mM) was 12.5 µg/mL (≈ 9.94 µM), the “MIC NaCl” value ([8]; A. fumigatus (Af-293), NaCl 150 mM) was 12.5 µg/mL (≈ 9.94 µM) and the “MIC FBS (25%)” value ([8]; A. fumigatus (Af-293), fetal bovine serum 25%) was 12.5 µg/mL (≈ 9.94 µM). For the same molecule, the “MIC CaCl2” value ([8]; Af-293) was 6.2 µg/mL (≈ 4.93 µM), the “MIC Control” value ([8]; Af-293) was 6.2 µg/mL (≈ 4.93 µM) and the “MIC KCl” value ([8]; Af-293) was 6.2 µg/mL (≈ 4.93 µM). The “MIC NH4Cl” value ([8]; Af-293) was 6.2 µg/mL (≈ 4.93 µM), the viability at 24 h, 50 μg/mL [9] was 81 to 89% and the viability at 24 h, 100 μg/mL [9] was > 70%. The viability at 24 h, 250 μg/mL [9] was > 50%, the cell viability [10] was > 60% and the MIC [11] was 12.5 to 25 µg/mL. The “MIC Enterococcus faecalis (ATCC 29212)” value [12] was 12.5 µg/mL (≈ 9.94 µM), the viability at 24 h, 100 μg/mL [13] was > 70% and the calcein dye leakage [14] was 14.11%. The “MIC Clostridium difficile (ATCC 700057)” value [15] was 12.5 µg/mL (≈ 9.94 µM), the HC50 [16] was 230 µg/mL and the “eradication of fungal cells” value ([17]; at 4× the MIC) was “near-complete eradication”. The “eradication of fungal cells” value ([17]; at MIC) was “Complete eradication was not achieved”, the “MIC CaCl2” value [18] was 1.5 µg/mL (≈ 1.19 µM) and the “MIC Control” value [18] was 1.5 µg/mL (≈ 1.19 µM). The “MIC KCl” value [18] was 3.1 µg/mL (≈ 2.47 µM), the “MIC MgCl2” value [18] was 3.1 µg/mL (≈ 2.47 µM) and the “MIC NH4Cl” value [18] was 1.5 µg/mL (≈ 1.19 µM). For the same molecule, the “MIC NaCl” value [18] was 3.1 µg/mL (≈ 2.47 µM), the “decrease in biofilm mass” value ([19]; at 2× the MIC) was 60–62% and the “decrease in biofilm mass” value ([19]; at MIC) was 31–39%. The “reduction in biofilm mass” value ([20]; at 2× the MIC) was 60–65%, the “reduction in biofilm mass” value ([20]; at MIC, vs untreated control) was 40–45% and the “MIC Staphylococcus pneumoniae (ATCC 700677)” value [21] was 12.5 µg/mL (≈ 9.94 µM). For the same molecule, the viability at 24 h, 100 μg/mL [22] was > 70%, the “time to virtually eliminate all bacterial cells” value ([23]; at 4× the MIC) was 1 to 2 h and the “time to virtually eliminate all bacterial cells” value ([23]; at MIC) was 3 to 4 h. The “MIC CaCl2” value ([4]; ATCC 60193) was 6.2 µg/mL (≈ 4.93 µM), the “MIC Control” value ([4]; ATCC 60193) was 3.1 µg/mL (≈ 2.47 µM) and the “MIC KCl” value ([4]; ATCC 60193) was 3.1 µg/mL (≈ 2.47 µM). For the same molecule, the “MIC MgCl2” value ([4]; ATCC 60193) was 3.1 µg/mL (≈ 2.47 µM), the “MIC NH4Cl” value ([4]; ATCC 60193) was 6.2 µg/mL (≈ 4.93 µM) and the “MIC NaCl” value ([4]; ATCC 60193) was 3.1 µg/mL (≈ 2.47 µM). For the same molecule, the “eradication of fungal cells” value ([5]; at 4× the MIC) was “near-complete eradication”, the “eradication of fungal cells” value ([5]; at MIC) was “Complete eradication was not achieved” and the “change in MIC after repeated exposure (resistance development)” value [24] was “no signs of resistance development; also recorded: negligible changes in the MIC values”. The MIC [25] was 3.1 to 12.5 µg/mL, the viability at 24 h, 100 μg/mL [26] was > 70% and the “reduction in biofilm mass” value ([27]; at 2× the MIC) was 60–65%. For the same molecule, the “reduction in biofilm mass” value ([27]; at MIC) was 40–45%, the “MIC Pseudomonas aeruginosa (ATCC BAA-1744)” value [28] was 12.5 µg/mL (≈ 9.94 µM) and the “MIC Clostridium difficile (NAP1/027)” value [29] was 6.2 µg/mL (≈ 4.93 µM). It also gave a remaining at 0.5 h, 75 μM ([30]; human plasma) of ~82.4%, a remaining at 12 h, 75 μM ([30]; human plasma) of ~52.3% and a remaining at 24 h, 75 μM ([30]; human plasma) of ~44.9%. The half-life at 75 μM ([30]; plasma) was 13 h, the calcein dye leakage ([31]; 40 min) was “approximately 20%” and the calcein dye leakage ([31]; 60 min) was ~60%. For the same molecule, the “incubation time to 100% dye leakage” value ([31]; 50 μg/mL) was 60 min, the “MIC Enterococcus faecalis (ATCC 51575)” value [32] was 12.5 µg/mL (≈ 9.94 µM) and the “MIC Acinetobacter baumannii (ATCC BAA1605)” value [33] was 12.5 µg/mL (≈ 9.94 µM). The “reduction in biofilm mass” value ([34]; at 2× the MIC) was 49–56%, the “reduction in biofilm mass” value ([34]; at MIC) was 31–36% and the “time to completely halt growth of nearly all cells” value ([35]; at 4× the MIC) was 2 h. The “time to completely halt growth of nearly all cells” value ([35]; at MIC) was 4 h, the “MIC NaCl” value ([36]; ATCC BAA-2452) was 25 µg/mL (≈ 19.9 µM) and the “MIC CaCl2” value ([36]; E. coli (ATCC BAA-2452), CaCl2 2 mM) was 12.5 µg/mL (≈ 9.94 µM). The “MIC KCl” value ([36]; E. coli (ATCC BAA-2452), KCl […]) was 12.5 µg/mL (≈ 9.94 µM), the “MIC Control” value ([36]; E. coli (ATCC BAA-2452), MH media without salt ions or serum) was 12.5 µg/mL and the “MIC MgCl2” value ([36]; E. coli (ATCC BAA-2452), MgCl2 1 mM) was 12.5 µg/mL (≈ 9.94 µM). For the same molecule, the “MIC NH4Cl” value ([36]; E. coli (ATCC BAA-2452), NH4Cl 6 mM) was 12.5 µg/mL (≈ 9.94 µM) and the “MIC Escherichia coli (ATCC BAA-2452)” value [37] was 12.5 µg/mL (≈ 9.94 µM).
